# MEKK3 PB1 HTS: MEKK3-MEK5 PB1 interaction, increase or decrease | Q99759 | bead-based flow cytometry, Alexa488-MEK5 binding to MEKK3; actives lie on both sides; 0 = blocked by unlabeled MEK5, 100 = vehicle | binding response (% of control), % at 10 µM | hit rate 1.4% among 290,000;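 active means binding response more than 3 SD above or below the average of its plate-row segment, actives on both sides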;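 further: Alexa488 bead fluorescence after subtracting the streptavidin-only scavenger bead signal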
# MEKK2wt PB1 HTS: raises or lowers MEK5 binding to wildtype human MEKK2 PB1 domain | bead flow cytometry, Alexa488-MEK5 binding to MEKK2 WT; actives lie on both sides | Q9Y2U5 | AID 1531 | hit rate 1.1% among 290,000 | binding response (% of control), % at 10 µM; in the data active means binding response below about 67% or above about 130%
# MEKK2 mut-MEK5: signal of MEK5 binding to mutant human MEKK2 PB1 domain | bead flow cytometry, Alexa488-MEK5 binding to MEKK2 mutant | percent response, % at 10 µM | hit rate 0.35% among 290,000 | AID 1530; in the data active means percent response above about 24%, passing the limit was not always enough
# ABCB1 block: blocks JC-1 efflux by human ABCB1 transporter | inhibition, % at 6.6 µM | hit rate 0.067% among 190,000 | P08183 | AID 1326 | CCRF-Adr cells, flow cytometry; in the data active means inhibition above about 40%;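 further: 0% = vehicle and 100% = reference inhibitor; higher value means more JC-1 retained so stronger ABCB1 efflux block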
# Efflux pump inh: antifungal efflux pump inhibition, Nile Red retention. S. cerevisiae Candida pump triplex. inhibition, % at 10 µM. hit rate 0.44% among 330,000. AID 485275;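 active means plate passing quality check with inhibition over a set limit, or well fluorescence over plate mean plus 4 SD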;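 further: Nile Red retained in pooled yeast measured as flow cytometry median fluorescence; 0% = buffer negative control and 100% = Enniatin B positive control; higher means more Nile Red kept so more efflux inhibition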
# ABCG2 block: human ABCG2 inhibition, ABCB1 as counter-screen; inhibition, % at 6.6 µM; hit rate 0.1% among 190,000; IgMXP3 cells, JC-1 efflux, flow cytometry; Q9UNQ0;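 active means inhibition above 80%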;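 further: 0% = DMSO and 100% = nicardipine control wells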
#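 test system = two drug-resistant human cell lines, ABCG2 and ABCB1 | amount = 3 million cells/mL final, two lines in 1:1 ratio | reagent = JC-1 transporter substrate | doses = one concentration, 6.6 µM final | incubation = 10 min at 25 °C | signal = flow cytometric JC-1 green MFI at 530 nm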
# Cmpd fluor yeast: compound fluorescence in yeast efflux pump counter-screen. hit rate 4% among 1,700. S. cerevisiae AD/pABC3, flow cytometry. shares compounds with Efflux pump inh. fluorescence ratio to DMSO, % at 10 µM;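 active means fluorescence ratio to DMSO above its plate's cutoff, the plate mean ratio plus 5 SD, cut at about 210% in these data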;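 further: unstained yeast with no Nile Red so the signal is compound autofluorescence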
# Mdr1 pump inh: Candida Mdr1 efflux pump inhibition. shares compounds with Efflux pump inh. S. cerevisiae AD/CaMDR1, Nile Red efflux, flow cytometry. inhibition, % at 10 µM. hit rate 1% among 1,700. AID 588518; in the data active means inhibition above about 26%;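 further: 0% = DMSO vehicle and 100% = reference inhibitor; higher means more Nile Red retained so more efflux inhibition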
# Cdr2 pump inh: inhibitors of Candida albicans Cdr2 efflux pump. shares compounds with Efflux pump inh. S. cerevisiae AD/CaCDR2, Nile Red retention, flow cytometry. Nile Red retention ratio vs DMSO, % at 10 µM. hit rate 4% among 1,700; in the data active means Nile Red retention ratio vs DMSO above about 190%;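 further: higher ratio means more blocking of Cdr2 efflux of the dye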
# CaCdr1 efflux inh: Candida Cdr1 efflux pump inhibition | AID 588522 | shares compounds with Efflux pump inh | hit rate 1% among 1,700 | S. cerevisiae AD/CaCDR1, Nile Red efflux, flow cytometry | inhibition, % at 10 µM;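 active means inhibition above the screen-wide mean plus twice its standard deviation, cut at about 32% in these data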
# Starred values were filed as active, the others as inactive; . = no result given; + = active, no number. Only some compounds are listed: those with a hit (about 2.5% of all), similar ones and a draw of the others.
SMILES,MEKK3 PB1 HTS,MEKK2wt PB1 HTS,MEKK2 mut-MEK5,ABCB1 block,Efflux pump inh,ABCG2 block,Cmpd fluor yeast,Mdr1 pump inh,Cdr2 pump inh,CaCdr1 efflux inh
Cc1ccc(OCCNC(=O)c2ccccc2F)cc1,103,103,10,.,0,.,.,.,.,.
O=C(CN1C(=O)c2ccccc2S1(=O)=O)Nc1ccon1,.,.,.,.,1.1*,.,100,0,106,0
O=C(Oc1c(-c2ccccc2)c(=O)n2c3c(cccc13)CC2)c1ccccc1,106,105,1,.,0,.,161,0,91,3
Cc1ccc2c(cnn2C(=O)CCC(=O)NC2CCCCC2)c1,102,101,1,.,0,.,.,.,.,.
COc1ccc(-c2nc3ccccc3c(=O)n2CCOc2cc(C)ccc2C)cc1,100,100,-1,1,0.7*,0,102,0,112,0
O=C(O)c1ccc(N2C(=O)/C(=C/c3ccc(-c4ccc([N+](=O)[O-])cc4)o3)C=C2c2ccccc2)cc1,52,.,30,3,4.7*,4,734*,2,+,2
Fc1ccc(-c2nnc(Cc3ccc(Cl)cc3)o2)cc1,104,105,-1,.,0,.,.,.,.,.
Cc1[nH]c2ccccc2c1CN1CCN(c2ccccn2)CC1,101,101,1,.,0,.,.,.,.,.
CC(C)(C)NC(=O)C(c1ccc(F)cc1)N(C(=O)CCC(=O)Nc1ccccn1)C1CCCC1 (centres undefined),98,97,1,.,2.4*,.,103,0,131,0
Cc1cc(C)nc(N/C(=N\S(=O)(=O)Cc2ccccc2)Nc2ccccc2Br)n1,95,94,-3,13,13*,12,108,0,106,0
O=C(CSc1nnc(-c2ccc(Cl)cc2Cl)n1C1CCCCC1)N1CCCC1,102,102,3,2,0,2,.,.,.,.
CCOC(=O)c1ccc(S(=O)(=O)NNS(=O)(=O)c2ccc(C)cc2)cc1,104,105,5,.,2.1*,.,97,0,101,0
Cc1ccc(S(=O)(=O)N(CC(=O)N/N=C/c2cccc3c2OCCO3)c2ccccc2F)cc1,94,88,-10,0,0.5*,-4,90,0,108,0
COc1cccc(/C=N/NC(=O)CCc2c(C)n[nH]c2C)c1O,99,97,11,.,0,.,.,.,.,.
C=CCN(C(=O)CCC(=O)Nc1cc(C)on1)C(C(=O)NC1CCCC1)c1ccc(OC)cc1OC (centres undefined),106,102,-5,.,0,.,.,.,.,.
CNC(=O)C(=O)NCC1OCCN1S(=O)(=O)c1ccc2c(c1)OCCO2 (centres undefined),.,.,.,0,0,0,.,.,.,.
COc1ccc(/C(N)=N/OC(=O)Oc2ccccc2)cc1OC,125,101,-1,0,5.8*,0,101,0,96,0
CN1C(=O)/C(=C/c2ccc(C(F)(F)F)cc2)Sc2ccc(C(=O)N3CCN(c4ccccn4)CC3)cc21,98,99,-1,.,0.7*,.,100,0,112,0
Cc1nc2cc(NC(=O)N3CCCC3)ccc2n1C,90,77,-13,0,0,-1,.,.,.,.
CCN(C(=O)CSc1nnc2ccccn12)c1c(N)n(Cc2ccccc2)c(=O)[nH]c1=O,121,107,1,0,5.8*,0,77,0,91,0
CS(=O)(=O)Nc1ccc(C(=O)Nc2ccc3c(c2)OCCO3)cc1,103,102,2,0,9.0*,4,106,0,110,5
COc1ccc(OC)c2sc(N(CCCN(C)C)C(=O)CCS(=O)(=O)c3ccccc3)nc12,.,.,.,.,0,.,.,.,.,.
O=C1C(=O)N(CC2CCCO2)C(c2ccccc2[N+](=O)[O-])/C1=C(/O)c1ccccc1 (centres undefined),104,100,0,0,1.4*,1,85,0,96,0
O=C(C1Cc2ccccc2CN1C(=O)c1ccccc1)N1CCN(c2ccccc2)CC1 (centres undefined),100,99,-2,.,0,.,.,.,.,.
COc1ccc(S(=O)(=O)Nc2cc(Sc3ncn[nH]3)c(O)cc2C)cc1,.,.,.,.,0,.,105,0,96,0
SMILES,MEKK3 PB1 HTS,MEKK2wt PB1 HTS,MEKK2 mut-MEK5,ABCB1 block,Efflux pump inh,ABCG2 block,Cmpd fluor yeast,Mdr1 pump inh,Cdr2 pump inh,CaCdr1 efflux inh
COc1cc([N+](=O)[O-])ccc1NC(=S)NNC(=O)CCC(=O)Nc1ccccc1Cl,101,105,3,.,0,.,.,.,.,.
Cc1cc(C)n(CC(=O)N/N=C/c2cc([N+](=O)[O-])ccc2O)n1,99,107,5,0,19*,15,110,0,109,0
COc1ccc(-c2nsc(C(=O)N(c3ccc(F)cc3)C(C(=O)NC3CCCC3)c3ccc(OC)cc3)c2N)cc1 (centres undefined),101,99,0,0,0.3*,0,107,0,106,0
Cc1ccc(C)c(Cn2nnc3c(=O)[nH]c(C4CCN(S(=O)(=O)c5ccc(S(=O)(=O)N(C)C)cc5)CC4)nc32)c1,100,93,4,.,0,.,93,0,116,0
Cc1ccc(C2=NCCn3c2c2ccc(C(F)(F)F)cc2[n+]3[O-])cc1,.,.,.,.,0,.,.,.,.,.
O=C(Cc1cccc(C(F)(F)F)c1)OCN1C(=O)c2ccccc2C1=O,102,98,2,.,1.3*,.,101,0,104,0
COCc1nnc(NS(=O)(=O)c2ccc(F)cc2)s1,101,99,13,.,0,.,.,.,.,.
C=CCc1cccc(/C=N/NC(=O)CNc2ccccc2)c1O,87,89,-6,0,0,7,.,.,.,.
CCSc1nnc(NC(NC(C)=O)(C(F)(F)F)C(F)(F)F)s1,93,93,-1,0,14*,3,117,1,131,1
O=C(CSc1nnc(-c2ccccc2)o1)N1CCN(c2ccccc2)CC1,99,99,2,0,0.8*,0,107,0,101,0
COc1cc(C(CCN2CCCC2)c2c(OC)cc(OC)c3ccc(=O)oc23)cc(OC)c1OC (centres undefined),94,98,5,.,0,.,.,.,.,.
COc1cccc(N2CCN(c3ncnc4c3[nH]c3ccccc34)CC2C)c1 (centres undefined),101,117,5,1,0,9,.,.,.,.
CCCCc1nc(C(N)=O)c2[nH]c(=O)n(-c3ccc(OC)c(OC)c3)c2n1,98,96,-4,.,0,.,.,.,.,.
O=C(CCn1c(=O)c2ccccc2n(Cc2cccc([N+](=O)[O-])c2)c1=O)N1CCc2ccccc2C1,87,90,-3,11,13*,0,109,0,117,0

# Compound activity from PubChem.
